{"source": "ChEMBL document CHEMBL5252513", "about": "“Identification of a Benzoisoxazoloazepine Inhibitor (CPI-0610) of the Bromodomain and Extra-Terminal (BET) Family as a Candidate for Human Clinical Trials” (J Med Chem, 2016)", "key": {"[1]": {"assay": "Toxicity in dog assessed as lymphoid depletion at 2 to 6 mg/kg,po QD consecutive for 14 days followed by 2 weeks recovery period", "assay_type": "organism-based, Canis lupus familiaris", "conditions": "in vivo, 336 h, dose 2-6 mg/kg, time 14 day", "how_it_was_run": "(§1)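 Oral suspension given once daily for 14 consecutive days (rat 2, 6, 20 mg/kg; dog 2, 4, 6 mg/kg) in dose range-finding and GLP repeat-dose studies, GLP arms with an added 2-week recovery period; histopathology and clinical pathology findings recorded.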"}, "[2]": {"assay": "Unbound AUC in mouse at 30 mg/kg,po", "assay_type": "ADME, organism-based", "conditions": "in vivo"}, "[3]": {"assay": "Clearance in rat assessed as liver blood flow at 1 mg/kg,iv", "assay_type": "ADME, organism-based", "conditions": "in vivo"}, "[4]": {"assay": "Unbound Cmax in human patient with progression lymphoma at 300 mg,po QD consecutively for 14 days", "assay_type": "ADME", "conditions": "in vivo, 336 h, time 14 day", "how_it_was_run": "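Oral dosing in patients with hematologic malignancies, cycles at escalating doses; 300 mg cohort sampled at day 14. Unbound Cmax = free fraction × Cmax.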"}, "[5]": {"assay": "Toxicity in rat assessed as degeneration of testicular seminiferous epithelium at 2 to 20 mg/kg,po QD consecutive for 14 days followed by 2 weeks recovery period", "assay_type": "organism-based", "conditions": "in vivo, 336 h, dose 2-20 mg/kg, time 14 day", "how_it_was_run": "as §1"}, "[6]": {"assay": "Cmax in dog at 2.5 mg/kg,po", "assay_type": "ADME, organism-based, Canis lupus familiaris", "parameters": "dose 2.5 mg/kg, route po", "conditions": "in vivo"}, "[7]": {"assay": "Toxicity in rat assessed as mild to moderate hyperglycemia at 2 to 20 mg/kg,po QD consecutive for 14 days followed by 2 weeks recovery period", "assay_type": "organism-based", "conditions": "in vivo, 336 h, dose 2-20 mg/kg, time 14 day", "how_it_was_run": "as §1"}, "[8]": {"assay": "Intrinsic clearance in dog liver microsomes", "assay_type": "ADME, Canis lupus familiaris, Microsome", "conditions": "read-out: CLH"}, "[9]": {"assay": "Unbound clearance in rat at 1 mg/kg,iv", "assay_type": "ADME, organism-based", "conditions": "in vivo"}, "MV4-11 [10]": {"system": "MV4-11", "assay": "In vivo inhibition of BRD4 in human MV4-11 cells xenografted in BALB/c mouse assessed as reduction in cellular MYC mRNA expression level in plasma at 15 mg/kg,sc BID and measured at 4 hrs by PCR anlaysis", "assay_type": "functional, organism-based", "how_it_was_run": "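Pharmacodynamic study in MV-4-11 AML mouse xenograft. Dosing was 15 mg/kg subcutaneous twice daily. At 4, 8 and 12 h after the second dose, MYC mRNA was measured against vehicle, and compound levels were measured in plasma and tumor. Free plasma concentration was estimated alongside total levels.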"}, "[11]": {"assay": "Tmax in mouse at 30 mg/kg,po", "assay_type": "ADME, organism-based", "conditions": "in vivo"}, "[12]": {"assay": "Total clearance in dog at 0.5 mg/kg,iv", "assay_type": "ADME, organism-based, Canis lupus familiaris", "conditions": "in vivo"}, "[13]": {"assay": "Toxicity in dog assessed as GI mucosal atrophy at 2 to 6 mg/kg,po QD consecutive for 14 days followed by 2 weeks recovery period", "assay_type": "organism-based, Canis lupus familiaris", "conditions": "in vivo, 336 h, dose 2-6 mg/kg, time 14 day", "how_it_was_run": "as §1"}, "[14]": {"target": "Histone acetyltransferase KAT2B (Homo sapiens, UniProt Q92831)", "sequence (Q92831 whole entry)": "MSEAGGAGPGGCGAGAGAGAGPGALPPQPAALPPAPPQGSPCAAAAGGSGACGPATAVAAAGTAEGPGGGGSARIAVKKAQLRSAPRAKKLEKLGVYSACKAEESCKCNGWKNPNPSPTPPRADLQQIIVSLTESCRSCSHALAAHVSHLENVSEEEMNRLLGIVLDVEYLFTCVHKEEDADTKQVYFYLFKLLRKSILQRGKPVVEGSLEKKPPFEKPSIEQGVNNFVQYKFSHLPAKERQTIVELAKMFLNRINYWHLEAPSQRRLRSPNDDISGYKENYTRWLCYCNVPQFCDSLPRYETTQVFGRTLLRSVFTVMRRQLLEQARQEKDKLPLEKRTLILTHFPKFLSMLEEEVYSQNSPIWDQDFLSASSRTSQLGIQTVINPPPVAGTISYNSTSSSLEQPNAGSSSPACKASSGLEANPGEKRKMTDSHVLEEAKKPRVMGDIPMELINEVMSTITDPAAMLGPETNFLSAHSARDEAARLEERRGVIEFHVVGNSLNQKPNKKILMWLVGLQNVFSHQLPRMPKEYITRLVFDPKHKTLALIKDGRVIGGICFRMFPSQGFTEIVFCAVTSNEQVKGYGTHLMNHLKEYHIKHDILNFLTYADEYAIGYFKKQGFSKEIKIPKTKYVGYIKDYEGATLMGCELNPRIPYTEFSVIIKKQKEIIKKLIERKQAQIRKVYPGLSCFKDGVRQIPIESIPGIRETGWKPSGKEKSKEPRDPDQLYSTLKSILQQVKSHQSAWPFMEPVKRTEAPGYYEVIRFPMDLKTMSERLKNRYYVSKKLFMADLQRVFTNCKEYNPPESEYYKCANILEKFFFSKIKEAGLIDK", "assay": "Displacement of biotinylated JQ1 from PCAF bromodomain (unknown origin) incubated for 20 mins by AlphaLISA assay"}, "[15]": {"assay": "Cmax in mouse at 30 mg/kg,po", "assay_type": "ADME, organism-based", "parameters": "dose 30 mg/kg, route po", "conditions": "in vivo"}, "MV4-11 [16]": {"system": "MV4-11", "assay": "Antitumor activity against human MV4-11 cells xenografted in BALB/c mouse assessed as tumor growth inhibition at 30 mg/kg,po BID for 28 days", "assay_type": "functional", "conditions": "MV4-11, 672 h, time 28 day, read-out: TGI", "how_it_was_run": "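Single-agent efficacy in MV-4-11 AML mouse xenograft. Tumor volume (mm3) and percent body-weight change were tracked over the treatment days.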"}, "[17]": {"assay": "Unbound clearance in dog at 0.5 mg/kg,iv", "assay_type": "ADME, organism-based, Canis lupus familiaris", "conditions": "in vivo"}, "Peregrin": {"target": "T1, Peregrin (Homo sapiens, UniProt P55201)", "T1 sequence (P55201 whole entry)": "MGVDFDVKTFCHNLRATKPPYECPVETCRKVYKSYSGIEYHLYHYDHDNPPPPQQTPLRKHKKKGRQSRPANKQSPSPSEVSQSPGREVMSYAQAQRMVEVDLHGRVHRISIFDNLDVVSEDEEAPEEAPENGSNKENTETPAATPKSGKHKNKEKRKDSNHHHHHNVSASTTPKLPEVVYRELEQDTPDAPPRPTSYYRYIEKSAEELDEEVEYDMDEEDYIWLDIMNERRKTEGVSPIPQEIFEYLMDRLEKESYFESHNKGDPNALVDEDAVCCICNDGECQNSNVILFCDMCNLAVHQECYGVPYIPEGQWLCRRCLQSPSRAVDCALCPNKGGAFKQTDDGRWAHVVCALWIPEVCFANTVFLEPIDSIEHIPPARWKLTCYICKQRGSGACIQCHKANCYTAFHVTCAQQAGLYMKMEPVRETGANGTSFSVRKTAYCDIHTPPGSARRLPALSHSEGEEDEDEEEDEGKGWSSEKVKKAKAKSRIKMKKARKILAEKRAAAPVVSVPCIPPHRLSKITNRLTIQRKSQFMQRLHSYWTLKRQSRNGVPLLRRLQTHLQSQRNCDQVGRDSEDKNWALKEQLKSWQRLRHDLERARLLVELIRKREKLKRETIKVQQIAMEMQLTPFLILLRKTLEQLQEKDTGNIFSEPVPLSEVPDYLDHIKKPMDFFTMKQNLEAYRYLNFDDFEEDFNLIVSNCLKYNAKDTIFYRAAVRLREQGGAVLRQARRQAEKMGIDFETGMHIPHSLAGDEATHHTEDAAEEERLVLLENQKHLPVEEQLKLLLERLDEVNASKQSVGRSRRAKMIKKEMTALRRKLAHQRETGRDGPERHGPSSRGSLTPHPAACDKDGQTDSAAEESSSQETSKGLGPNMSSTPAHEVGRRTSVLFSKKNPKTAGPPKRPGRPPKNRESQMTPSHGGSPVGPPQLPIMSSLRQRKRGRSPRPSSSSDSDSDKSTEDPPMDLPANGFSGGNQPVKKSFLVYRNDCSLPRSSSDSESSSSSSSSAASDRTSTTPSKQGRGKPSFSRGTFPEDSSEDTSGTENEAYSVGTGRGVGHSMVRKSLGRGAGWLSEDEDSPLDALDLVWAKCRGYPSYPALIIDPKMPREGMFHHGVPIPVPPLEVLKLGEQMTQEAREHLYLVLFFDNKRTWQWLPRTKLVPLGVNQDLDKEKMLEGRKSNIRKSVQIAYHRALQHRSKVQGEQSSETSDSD", "assay": "Displacement of biotinylated JQ1 from BRPF1 bromodomain (unknown origin) incubated for 20 mins by AlphaLISA assay"}, "[18]": {"assay": "Total clearance in rat at 1 mg/kg,iv", "assay_type": "ADME, organism-based", "conditions": "in vivo"}, "[19]": {"assay": "Toxicity in dog assessed as GI mucosal ulceration at 2 to 6 mg/kg,po QD consecutive for 14 days followed by 2 weeks recovery period", "assay_type": "organism-based, Canis lupus familiaris", "conditions": "in vivo, 336 h, dose 2-6 mg/kg, time 14 day", "how_it_was_run": "as §1"}, "[20]": {"assay": "Protein binding in mouse plasma", "assay_type": "ADME, cell-free", "conditions": "read-out: PPB (converted)"}, "[21]": {"assay": "AUC (0 to infinity) in rat at 5 mg/kg,po", "assay_type": "ADME, organism-based", "parameters": "dose 5 mg/kg, route po", "conditions": "in vivo"}, "[22]": {"assay": "Tmax in mouse at 10 mg/kg,sc", "assay_type": "ADME, organism-based", "conditions": "in vivo"}}, "note": "Calls of active or inactive are those of the source. No cut-off for these calls is given here."}
{"smiles": "Cc1noc2c1-c1ccccc1C(c1ccc(Cl)cc1)=N[C@H]2CC(N)=O", "note": "[PELABRESIB]", "values": [{"measurement": "Activity", "setting": "[1]", "value": "Toxic"}, {"measurement": "fAUC", "setting": "[2]", "value": 3, "unit": "µM·h"}, {"measurement": "QH", "setting": "[3]", "value": 36, "unit": "%"}, {"measurement": "fCmax", "setting": "[4]", "value": 0.3, "unit": "µM"}, {"measurement": "Activity", "setting": "[5]", "value": "Toxic"}, {"measurement": "Cmax", "setting": "[6]", "value": 2.9, "unit": "µM"}, {"measurement": "Activity", "setting": "[7]", "value": "Toxic"}, {"measurement": "predicted hepatic clearance", "setting": "[8]", "value": 20, "unit": "mL/min/kg"}, {"measurement": "CL free", "setting": "[9]", "value": 283, "unit": "mL/min/kg"}, {"measurement": "inhibition", "setting": "MV4-11 [10]", "value": "Active"}, {"measurement": "Tmax", "setting": "[11]", "value": 25.2, "unit": "min"}, {"measurement": "clearance", "setting": "[12]", "value": 1.83, "unit": "mL/min/kg"}, {"measurement": "Activity", "setting": "[13]", "value": "Toxic"}, {"measurement": "IC50", "setting": "[14]", "value": "> 20", "unit": "µM"}, {"measurement": "Cmax", "setting": "[15]", "value": 24, "unit": "µM"}, {"measurement": "inhibition in vivo at 30 mg/kg", "setting": "MV4-11 [16]", "value": 80, "unit": "%"}, {"measurement": "CL free", "setting": "[17]", "value": 46.7, "unit": "mL/min/kg"}, {"measurement": "IC50", "setting": "Peregrin", "value": "> 20", "unit": "µM"}, {"measurement": "clearance", "setting": "[18]", "value": 20, "unit": "mL/min/kg"}, {"measurement": "Activity", "setting": "[19]", "value": "Toxic"}, {"measurement": "fraction unbound", "setting": "[20]", "value": 0.03}, {"measurement": "AUC(0-inf)", "setting": "[21]", "value": 9.1, "unit": "µM·h"}, {"measurement": "Tmax", "setting": "[22]", "value": 78, "unit": "min"}]}
